Results on nine molecules are retold here after ChEMBL document CHEMBL4017549, “Structural Basis of Inhibition of ERα-Coactivator Interaction by High-Affinity N-Terminus Isoaspartic Acid Tethered Helical Peptides” (J Med Chem, 2017).

Data set [1] addresses T1, Estrogen receptor (Homo sapiens) (UniProt P03372).
T1 sequence (whole entry): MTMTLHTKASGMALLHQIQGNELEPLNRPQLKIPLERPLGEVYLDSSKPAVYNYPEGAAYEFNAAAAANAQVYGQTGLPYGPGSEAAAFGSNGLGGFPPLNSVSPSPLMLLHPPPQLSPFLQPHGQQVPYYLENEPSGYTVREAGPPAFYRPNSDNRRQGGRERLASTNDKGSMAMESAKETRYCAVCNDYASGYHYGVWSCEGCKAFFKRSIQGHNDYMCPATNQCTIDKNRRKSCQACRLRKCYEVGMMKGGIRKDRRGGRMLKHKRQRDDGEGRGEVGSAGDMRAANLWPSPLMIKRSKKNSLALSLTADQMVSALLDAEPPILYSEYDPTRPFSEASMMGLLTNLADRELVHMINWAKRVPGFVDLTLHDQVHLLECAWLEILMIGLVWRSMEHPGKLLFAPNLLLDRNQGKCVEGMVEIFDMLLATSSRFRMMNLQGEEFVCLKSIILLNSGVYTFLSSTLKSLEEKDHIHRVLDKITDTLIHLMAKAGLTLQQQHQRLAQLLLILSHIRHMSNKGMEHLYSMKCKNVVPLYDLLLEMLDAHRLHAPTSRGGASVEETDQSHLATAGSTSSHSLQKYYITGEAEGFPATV
Put plainly: Binding affinity to recombinant human GFP-fused ERalpha LBD (301 to 553 residues) expressed in Escherichia coli BL21(DE3) after 40 mins in presence of 17beta-estradiol by fluorescence polarization assay. The settings on record: in the assay text read “ERalpha LBD” for “GFP-fused ERalpha LBD”. Background: In fluorescence polarisation assays a small probe gives low polarisation when free and higher when bound to something large.

The next data set relates to MCF7. Kind of data set: Cytotoxicity against human MCF7 cells assessed as cell viability at 20 uM after 24 hrs by MTT assay. The settings on record: MCF7, 24 h, read-out: Activity. In kind it is functional. (In general: Tetrazolium dyes change colour on reduction, which living cells bring about.)
For data set [2], the target named is T1, Estrogen receptor (Homo sapiens). Put plainly: Binding affinity to recombinant human GFP-fused ERalpha LBD (301 to 553 residues) expressed in Escherichia coli BL21(DE3) in presence of ERalpha inhibitor 4-hydroxytamoxifen by ITC. The procedure, abridged: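 ITC at 25 °C. 50 μM peptide injected in 2 μL steps into 5 μM ERα LBD in 50 mM Tris pH 8.0, 150 mM NaCl, 1 mM TCEP containing 0.1 mM 4-hydroxytamoxifen instead of estradiol. Isotherm fitted.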
In general terms: In ITC the heat of successive injections is recorded.

Data set [3] can be described thus: Drug uptake in human U2OS cells assessed per million cells at 5 uM after 3 hrs by FACS analysis. In kind it is ADME, cell-based. The procedure, abridged: (§1)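 Adherent cells seeded overnight, then exposed to 5 μM FITC-labelled peptide or DMSO in FBS-free medium, 3 h, 37 °C. After PBS washes (three), about 10000 cells per sample analysed by flow cytometry; mean cellular fluorescence intensity calculated. More than two independent experiments, SEM.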

Data set [4] is described as follows: Drug uptake in human MCF7 cells assessed per million cells at 5 uM after 3 hrs by FACS analysis. The format is ADME, cell-based. The settings on record: mcf7, 3 h. The procedure, abridged:
as §1

The target in data set [5] is T1, Estrogen receptor (Homo sapiens). Kind of data set: Binding affinity to recombinant human GFP-fused ERalpha LBD (301 to 553 residues) expressed in Escherichia coli BL21(DE3) in presence of 17beta-estradiol by ITC. The procedure, abridged:
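ITC at 25 °C. 2 μL injections of 50 μM peptide into 5 μM ERα LBD in 50 mM Tris pH 8.0, 150 mM NaCl, 1 mM TCEP, 0.1 mM 17β-estradiol. Binding isotherm fitted for affinity.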

Data set [6] has the same target. Kind of data set: Inhibition of recombinant human GFP-fused ERalpha LBD (301 to 553 residues) expressed in human […] cells assessed as downregulation of 17beta-estradiol-induced transcription at 5 uM preincubated for 4 hrs followed by E2 addition measured after 20 hrs by dual luciferase reporter gene assay. The format is cell-based. The procedure, abridged:
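U2OS cells in phenol red-free DMEM with 10% charcoal-stripped FBS, transfected 4 h with pEGFP-C1-ERα, 3XERE firefly luciferase reporter and pRL-TK Renilla plasmids. Peptides for 4 h, then 10 nM E2 or DMSO for 20 h. Lysates read by dual-luciferase; firefly normalized to Renilla, then to DMSO-treated control. SEM from more than two independent experiments.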

Data set [7] shares this target. Put plainly: Inhibition of ERalpha in human MCF7 cells assessed as downregulation of 17beta-estradiol-mediated pS2 mRNA expression at 5 uM preincubated for 4 hrs followed by 17beta-estradiol addition measured after 16 hrs by quantitative RT-PCR analysis. In kind it is cell-based. In short, it runs like this:
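MCF-7 cells hormone-depleted 72 h in phenol red-free DMEM with 5% charcoal-treated serum, given peptides or DMSO for 4 h, then 100 nM 17β-estradiol or DMSO for 16 h. pS2 mRNA measured by quantitative RT-PCR, normalized to β-actin. Three independent experiments, mean ± SEM.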

Calls of active or inactive are those of the source. The calls are words filed in the database; no cut-off is given here. Bridge positions count the residues as written; N and C are the ends. Square brackets hold non-standard residues; d marks the D form. Side chains are listed from the residue outwards. Peptide text beside a SMILES is read from it. * marks the point of attachment. ξ: configuration not given here. FITC = O=C1OC2(c3ccc(O)cc3Oc3cc(O)ccc32)c2ccc(NC(=S)*)cc21; ξtBuAla = CC(C)(C)CC(N)C(=O)O; ξD = NC(CC(=O)O)C(=O)O; ξDap = NCC(N)C(=O)O; βAla = NCCC(=O)O

As for `CC[C@H](C)[C@@H]1NC(=O)C[C@H](NC(=O)[C@H](CCCNC(=N)N)NC(=O)CCNC(=S)Nc2ccc3c(c2)C(=O)OC32c3ccc(O)cc3Oc3cc(O)ccc32)C(=O)NCC(C(=O)N[C@@H](CCCNC(=N)N)C(=O)N[C@@H](CC(C)C)C(=O)N[C@@H](CC(C)C)C(=O)N[C@@H](CCC(N)=O)C(N)=O)NC(=O)C(CC(C)(C)C)NC1=O` (some centres not stated), the outcome in data set [1] was Active.
Take `CC[C@H](C)[C@@H]1NC(=O)C[C@H](NC(=O)[C@H](CCCNC(=N)N)NC(=O)CCNC(=O)[C@H](Cc2c[nH]c3ccccc23)NC(C)=O)C(=O)NCC(C(=O)N[C@@H](CCCNC(=N)N)C(=O)NC(CC(C)(C)C)C(=O)N[C@@H](CC(C)C)C(=O)N[C@@H](CCC(N)=O)C(N)=O)NC(=O)[C@H](CC(C)C)NC1=O` (some centres not stated): the viability at 20 µM in the data set with MCF7 came out at 53.9%.
Still for that read-out and setting: the same measure for `CC[C@H](C)[C@@H]1NC(=O)C[C@H](NC(=O)[C@H](CCCNC(=N)N)NC(=O)CCNC(=O)[C@H](Cc2c[nH]c3ccccc23)NC(C)=O)C(=O)NCC(C(=O)N[C@@H](CCCNC(=N)N)C(=O)N[C@@H](CC(C)C)C(=O)N[C@@H](CC(C)C)C(=O)N[C@@H](CCC(N)=O)C(N)=O)NC(=O)[C@H](CC(C)C)NC1=O` (some centres not stated): 64.5%.
Regarding `CC[C@H](C)[C@@H]1NC(=O)C[C@H](NC(=O)[C@H](CCCNC(=N)N)NC(=O)CCNC(=S)Nc2ccc3c(c2)C(=O)OC32c3ccc(O)cc3Oc3cc(O)ccc32)C(=O)NCC(C(=O)N[C@@H](CCCNC(=N)N)C(=O)N[C@@H](CC(C)C)C(=O)NC(CC(C)(C)C)C(=O)N[C@@H](CCC(N)=O)C(N)=O)NC(=O)[C@H](CC(C)C)NC1=O` (some centres not stated), the result in data set [1] was Active.
As to `CC[C@H](C)[C@@H]1NC(=O)C[C@H](NC(=O)[C@H](CCCNC(=N)N)NC(=O)CCNC(=O)[C@H](Cc2c[nH]c3ccccc23)NC(C)=O)C(=O)NCC(C(=O)N[C@@H](CCCNC(=N)N)C(=O)N[C@@H](CC(C)C)C(=O)N[C@@H](CC(C)C)C(=O)N[C@@H](CCC(N)=O)C(N)=O)NC(=O)C(CC(C)(C)C)NC1=O` (some centres not stated), the viability at 20 µM in the data set with MCF7 is 53.9%.
On the same count and under the same terms, the result for `CC[C@H](C)[C@@H]1NC(=O)C[C@H](NC(=O)[C@H](CCCNC(=N)N)NC(=O)CCNC(=O)[C@H](Cc2c[nH]c3ccccc23)NC(C)=O)C(=O)NCC(C(=O)N[C@@H](CCCNC(=N)N)C(=O)N[C@@H](CC(C)C)C(=O)NC(CC(C)(C)C)C(=O)N[C@@H](CCC(N)=O)C(N)=O)NC(=O)[C@H](CC(C)C)NC1=O` (some centres not stated) reads 43.1%.
In the case of `CC[C@H](C)[C@@H]1NC(=O)C[C@H](NC(=O)[C@H](CCCNC(=N)N)NC(=O)CCNC(=S)Nc2ccc3c(c2)C(=O)OC32c3ccc(O)cc3Oc3cc(O)ccc32)C(=O)NCC(C(=O)N[C@@H](CCCNC(=N)N)C(=O)NC(CC(C)(C)C)C(=O)N[C@@H](CC(C)C)C(=O)N[C@@H](CCC(N)=O)C(N)=O)NC(=O)[C@H](CC(C)C)NC1=O` (some centres not stated), the result in data set [2] was inactive. The outcome in data set [1] and in data set [5] was Active. Besides, the Drug uptake entry in data set [3] and in data set [4] was “Active” throughout.
Regarding `CC[C@H](C)[C@@H]1NC(=O)C(NC(=O)[C@H](CCCNC(=N)N)NC(=O)CCNC(=O)[C@H](Cc2c[nH]c3ccccc23)NC(C)=O)CNC(=O)C(CC(=O)N[C@@H](CCC(N)=O)C(=O)NC(CC(C)(C)C)C(=O)N[C@@H](CCCNC(=N)N)C(=O)NC(CC(C)(C)C)C(N)=O)NC(=O)C(CC(C)(C)C)NC1=O` (stereo partly drawn) (Ac-W[βAla]R[ξDap]I[ξtBuAla][ξD]([Gln-ξtBuAla-Arg-ξtBuAla-NH2]); lactam 4-C), the inhibition entry in data set [6] and in data set [7] was “inactive” in each case. In addition, the viability at 20 µM in the data set on MCF7 was found to be 79.2%.
Take `CC[C@H](C)[C@@H]1NC(=O)C(NC(=O)[C@H](CCCNC(=N)N)NC(=O)CCNC(=S)Nc2ccc3c(c2)C(=O)OC32c3ccc(O)cc3Oc3cc(O)ccc32)CNC(=O)C(CC(=O)N[C@@H](CCC(N)=O)C(=O)NC(CC(C)(C)C)C(=O)N[C@@H](CCCNC(=N)N)C(=O)NC(CC(C)(C)C)C(N)=O)NC(=O)C(CC(C)(C)C)NC1=O` (stereo partly drawn) ({FITC-βAla}-R[ξDap]I[ξtBuAla][ξD]([Gln-ξtBuAla-Arg-ξtBuAla-NH2]); lactam 2-C): the result in data set [1] was inactive. The Drug uptake entry in data set [3] and in data set [4] was “Active” in each case.
